SR-BI HDL uptake: inhibitors of SR-BI mediated HDL lipid uptake, primary screen, ldlA[mSR-BI] cells, fluorescence, single point. ldlA[mSR-BI] CHO cells, DiI-HDL uptake fluorescence, 3 h. inhibition, % at 12.5 µM. 320,000 compounds, 0.96% hits. AID 488896, 2010;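 active means mean replicate inhibition of at least 70% and a set share of replicates each scoring 70 or more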
TMEM16A act: TMEM16A chloride channel activators or potentiators, primary screen, cell-based, HTS; B-score at 10 µM; Anoctamin-1 (Mus musculus), Q8BHY3; AID 623877, 2012; 340,000 compounds, 0.3% hits; HEK293 TMEM16A/YFP-H148Q/I152L, iodide quench fluorescence; stronger effect = lower value;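 active means fluorescence-ratio B-score plate-corrected deviation score at least 3 library SD below zero, with starting fluorescence score within 5 deviations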;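 further: channel opened by trigger with iodide after compound preincubation; score built on the fluorescence ratio of max minus min over baseline; more negative score means more quench and so TMEM16A activation or potentiation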
SR-BI uptake up: activators of SR-BI mediated DiI-HDL uptake, primary screen, ldlA[mSR-BI] CHO cells, DiI fluorescence; 3 h; 100 = double the neutral-control signal; activation, % at 12.5 µM; 320,000 compounds, 0.096% hits; AID 504775, 2011;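 active means mean replicate activation of at least 60% and every replicate at or above 60%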
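Assay system: CHO ldlA[mSR-BI] cells, LDL receptor-null, SR-BI overexpressing; medium: Ham's F12 with 0.5% BSA, HEPES 25 mM, pH 7.4; also added: DiI-HDL 10 µg/mL; timing: 3 h uptake period with compound, 37 °C; signal: DiI fluorescence, bottom read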
Kir21 block: inhibitors of mouse Kir2.1 inward-rectifier potassium channel. Inward rectifier potassium channel 2 (Mus musculus), P35561. 310,000 compounds, 0.85% hits. HEK293-Kir2.1, FluxOR thallium flux fluorescence; stronger effect = lower value. B-score at 10 µM;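 active means fluorescence ratio B-score at or below minus 3 SD of library scores, with starting-brightness B-score within 2 SD, cut at about -4.2 in these data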;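 further: channel flux triggered by added potassium and thallium sulfate stimulus; B-score of peak minus minimum fluorescence over baseline after thallium stimulus; more negative B-score means stronger Kir2.1 block with less thallium influx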
Target sequence (P35561 whole entry, looked up): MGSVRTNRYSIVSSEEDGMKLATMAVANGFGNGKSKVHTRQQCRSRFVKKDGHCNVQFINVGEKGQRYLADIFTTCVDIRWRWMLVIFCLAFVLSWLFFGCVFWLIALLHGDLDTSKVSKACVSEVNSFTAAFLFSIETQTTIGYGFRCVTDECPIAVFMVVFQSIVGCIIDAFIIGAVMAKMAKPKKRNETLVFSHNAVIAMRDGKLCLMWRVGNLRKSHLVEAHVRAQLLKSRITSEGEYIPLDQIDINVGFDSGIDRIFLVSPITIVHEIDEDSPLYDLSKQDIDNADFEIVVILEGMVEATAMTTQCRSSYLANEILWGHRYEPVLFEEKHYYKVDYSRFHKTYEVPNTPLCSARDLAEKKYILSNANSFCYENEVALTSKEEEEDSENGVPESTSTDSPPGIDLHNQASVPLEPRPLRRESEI
DNA FID counter: compounds displacing fluorescent DNA intercalator, primary screen, artefact control for HCV NS3 helicase inhibitor project, biochemical, FID fluorescence; DNA fluorescent intercalator displacement; inhibition, % at 7.9 µM; 290,000 compounds, 0.17% hits; AID 1845, 2009; in the data active means inhibition above about 37%;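 further: higher means more ethidium bromide displaced from hairpin DNA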
ANO1 block: TMEM16A chloride channel inhibitors, primary screen, cell-based, HTS; Anoctamin-1 (Mus musculus), Q8BHY3; HEK293 TMEM16A/YFP iodide influx fluorescence, ionomycin; normalized B-score (activity score, 25-100; higher = stronger inhibition) at 10 µM; 310,000 compounds, 1.2% hits; AID 588511, 2011;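 active means ratio plate-corrected score three or more library SD toward inhibition, starting fluorescence score within five deviations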;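 further: score derived from kinetic fluorescence span divided by baseline fluorescence per well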
Hits are given with their value; i = inactive; nt = no result given. This is a sample that favours compounds with a hit; in the whole collection about 3% have one here.

SMILES	SR-BI HDL uptake	TMEM16A act	SR-BI uptake up	Kir21 block	DNA FID counter	ANO1 block
O=[N+]([O-])c1ccc(NN=Cc2cccc3ccccc23)cc1	i	i	i	nt	nt	nt
CSc1nnc(-c2ccc(S(=O)(=O)N3CCOCC3)cc2)n1C	nt	i	nt	i	i	i
CC(C(=O)Nc1ccccc1F)N1CCN(C)CC1 (configuration not stated)	nt	nt	nt	i	i	i
CCOC(=O)N1CCC(N2CCCC(CO)(Cc3ccccc3C)C2)CC1 (configuration not stated)	i	i	i	i	i	i
O=C(O/C(=C/c1ccccc1)C(F)(F)F)c1ccccc1	i	i	i	nt	nt	nt
C=CCn1c(CSCc2ccc(C)cc2)nnc1SCC(=O)NCc1ccccc1	i	i	i	i	i	i
CN(Cc1ccc(OC(F)F)cc1)C(=O)c1cccc(S(=O)(=O)N2CCN(c3ccccc3)CC2)c1	i	i	i	nt	nt	nt
Nc1ccccc1SC/C=C/CSc1ccccc1N	i	i	i	i	i	i
CC(C)(CSc1ccccn1)NS(=O)(=O)c1ccc(Cl)cc1	i	i	i	-5.09	i	i
COc1cc(/C=N/NC(=O)c2cncc(Br)c2)cc([N+](=O)[O-])c1O	120	i	i	i	i	i
O=C(/C(=N\O)n1cncn1)c1ccc(Cl)cc1Cl	i	i	i	i	i	i
Cc1nc(N2CCCCC2C)c2c(C)c(C(=O)Nc3cccc(C(F)(F)F)c3)sc2n1 (configuration not stated)	74	i	i	i	i	i
CC(Sc1nnc2c(n1)[nH]c1ccccc12)C(=O)N(C)C1CCCCC1 (configuration not stated)	i	i	i	i	i	100
C#CCOCCOCCOCCNc1nc(N2CCN(C(=O)[C@H]([C@@H](C)CC)n3cc([C@@H](N)Cc4ccc(O)cc4)nn3)CC2)nc(N2CCN(C(=O)[C@H](Cc3cc4ccccc4[nH]3)n3cc([C@@H](N)CC(C)C)nn3)CC2)n1	i	i	i	nt	nt	i
CCN(CC)S(=O)(=O)c1cc(C)ccc1NC(=S)Nc1cccnc1	i	i	i	i	i	25
COc1cccc(NC(=O)c2nc(S(C)(=O)=O)ncc2Cl)c1	i	i	i	-6.3	i	i
O=C(NCc1n[nH]c(=O)c2ccccc12)C1CC(=O)N(c2ccc(Cl)cc2)C1 (configuration not stated)	i	i	i	i	nt	i
C[C@H](CO)N1C[C@H](C)[C@@H](CN(C)S(=O)(=O)c2cccs2)Oc2ccc(NS(=O)(=O)c3ccccc3)cc2CC1=O	i	i	i	nt	nt	nt
Cc1ccc(OC(=O)c2ccccc2)cc1C	i	i	i	nt	nt	nt
CCOC(=O)c1c(-c2ccccc2)csc1NC(=O)/C(C#N)=C\c1ccc(O)c(OC)c1	85	i	i	nt	nt	nt
COCCNC(=O)c1c(N)n(CCC2=CCCCC2)c2nc3ccccc3nc12	i	i	i	i	i	i
CC1CC(C)C[N+](=C2C=C(N3CCCC3)CC(C)(C)C2)C1 (configuration not stated)	i	i	i	-5.8	i	nt
Cc1nnc(-c2ccccc2)c(=O)n1/N=C/c1c(O)ccc2ccccc12	120	i	i	i	i	i
CCOC(=O)/C(C#N)=N/Nc1ccc(S(=O)(=O)Nc2cc(OC)nc(OC)n2)cc1	nt	i	nt	i	nt	i
CCN(C(=O)c1ccc2c(Cl)c3c(nc2c1)CCC3)c1ccc(C)c(C)c1	86	i	i	i	i	i
SMILES	SR-BI HDL uptake	TMEM16A act	SR-BI uptake up	Kir21 block	DNA FID counter	ANO1 block
CCOc1ccc(NC(=O)Cn2nnc(C(=O)NCCc3ccc(OC)c(OC)c3)c2N)cc1	74.4	i	i	i	i	i
COc1ccc2sc(N(CCCN(C)C)C(=O)c3nc4ccccc4s3)nc2c1	i	i	i	i	i	i
C/C(CC(=O)Nc1ccc2c(c1)OCCO2)=N\NC(=O)c1ccccc1Cl	i	i	i	i	i	i
CCCN(Cc1ccccc1)C(=S)NC(=O)c1ccccc1[N+](=O)[O-]	i	i	i	i	i	i
CCN(CC)c1ccc(C(=O)NNC(=O)CCNC(=O)c2ccccc2)cc1	i	i	i	nt	nt	nt
O=C(CSc1c(Cl)cccc1Cl)N1CCC(c2nc3ccccc3s2)CC1	i	i	i	i	i	100
C(=C\c1ccccc1)/CSc1nnc(-c2ccncc2)n1Cc1ccco1	i	i	i	-5.13	i	i
COc1ccc(/C=C2\SC(N3CCCCC3)=NC2=O)cc1OC	i	i	i	i	i	i
COc1cc(/C=N/n2c(C)nc3ccccc3c2=O)ccc1O	i	i	507	i	i	i
O=C(CCc1nc(-c2ccccc2)c(-c2ccccc2)o1)OCc1ccc(Cl)cc1	i	-5.5	i	i	i	i
Cc1c(Cl)c([N+](=O)[O-])nn1CC(=O)NCc1ccc(Cl)cc1	i	i	i	i	i	i
CCN(CC)c1ccc(C(=C2C=CC(=[N+](CC)CC)C=C2)c2ccccc2)cc1	i	-12	i	nt	nt	nt
COCCCNC(=O)CN(c1cccc(Cl)c1)S(C)(=O)=O	i	i	526.9	i	i	i
CCCOc1ccc(OCCOCCN2CCc3ccccc3C2)cc1	i	i	i	-10.1	i	i
Cc1cccc(CN2CCC(C(=O)Nc3cccc(-c4cccc(F)c4)c3)CC2)n1	i	i	i	-5.1	i	i
COc1ccc(CCNc2nnc(Sc3nnnn3-c3ccccc3)s2)cc1OC	i	i	i	-4.47	i	i
C/C(=C/c1ccccc1)C(=O)N1CCN(c2ccccc2F)CC1	i	i	i	i	i	i
CCn1c(C)c(C)c2cc(C(=O)Nc3cccc(Cl)c3)ccc21	101	i	i	i	i	i
COc1ccc(S(=O)(=O)Nc2ccccc2OC)cc1C	i	i	i	i	i	i
